Source: ChEMBL document CHEMBL4024783, “Alkylated Piperazines and Piperazine-Azole Hybrids as Antifungal Agents” (J Med Chem, 2018)
Values after ≈ are worked out from the molar mass of the structure shown. Active and inactive are the calls of the source. The calls are words filed in the database; no cut-off is given here.

Experiments:
Candida albicans [1] = assay: Antifungal activity against Candida albicans ATCC 10231 after 48 hrs by broth dilution method; format: functional; settings: ATCC 10231, 48 h
Candida albicans [2] = assay: Antifungal activity against Candida albicans ATCC 64124 after 48 hrs by broth dilution method; format: functional; settings: Candida albicans, ATCC 64124, 48 h
Summary of the method: (§1)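 CLSI M27-A3 broth microdilution with minor modifications. Overnight YPD culture grown at 35 °C, 200 rpm, adjusted to OD600 0.12, diluted in RPMI 1640 buffered to pH 7.0 with 0.165 M MOPS to a final 1–2 × 10^3 CFU/mL. Test compounds at 0.015–31.3 µg/mL, 48 h at 35 °C, DMSO <1.25%. […] Triplicate.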

Candida albicans [3] = assay: Antifungal activity against itraconazole and fluconazole susceptible Candida albicans ATCC MYA-2876 after 48 hrs by broth dilution method; format: functional; settings: Candida albicans, ATCC MYA-2876, 48 h
Candida albicans [4] = assay: Antifungal activity against itraconazole and fluconazole resistant Candida albicans ATCC 90819 after 48 hrs by broth dilution method; format: functional; settings: Candida albicans, ATCC 90819, 48 h; summary of the method: as §1
Candida albicans [5] = assay: Antifungal activity against itraconazole and fluconazole susceptible Candida albicans ATCC MYA-2310 after 48 hrs by broth dilution method; format: functional; settings: Candida albicans, ATCC MYA-2310, 48 h
Candida albicans [6] = assay: Antifungal activity against itraconazole and fluconazole resistant Candida albicans ATCC MYA-1237 after 48 hrs by broth dilution method; format: functional; settings: Candida albicans, ATCC MYA-1237, 48 h; summary of the method: as §1
Candida albicans [7] = assay: Antifungal activity against itraconazole and fluconazole resistant Candida albicans ATCC MYA-1003 after 48 hrs by broth dilution method; format: functional; settings: Candida albicans, ATCC MYA-1003, 48 h; summary of the method: as §1
Nakaseomyces glabratus = assay: Antifungal activity against Candida glabrata ATCC 2001 after 48 hrs by broth dilution method; format: functional, CBS 138; settings: Nakaseomyces glabratus, CBS 138, 48 h
Pichia kudriavzevii = assay: Antifungal activity against Candida krusei ATCC 6258 after 48 hrs by broth dilution method; format: functional; settings: Pichia kudriavzevii, ATCC 6258, 48 h
Summary of the method: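 Yeasts tested per CLSI M27-A3 with minor changes. An overnight YPD culture (35 °C, 200 rpm) was adjusted to OD600 0.12 and diluted in MOPS-buffered RPMI 1640 (pH 7.0) to a final 1–2 × 10^3 CFU/mL. Compounds 0.015–31.3 µg/mL, DMSO <1.25%.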

Candida parapsilosis [8] = assay: Antifungal activity against Candida parapsilosis ATCC 22019 after 48 hrs by broth dilution method; format: functional; settings: Lodderomyces parapsilosis, ATCC 22019, 48 h
Aspergillus flavus = assay: Antifungal activity against Aspergillus flavus ATCC MYA-3631 after 48 hrs by broth dilution method; format: functional; settings: ATCC MYA-3631, 48 h
Aspergillus nidulans [9] = assay: Antifungal activity against Aspergillus nidulans ATCC 38163 after 48 hrs by broth dilution method; format: functional; settings: Aspergillus nidulans, ATCC 38163, 48 h
Summary of the method: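 A. nidulans run per CLSI M38-A2. PDA spores were filtered through glass wool and counted by hemocytometer. Test range 0.03–31.3 µg/mL in MOPS-buffered RPMI 1640 (pH 7.0), final 5 × 10^5 CFU/mL.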

Aspergillus terreus = assay: Antifungal activity against Aspergillus terreus ATCC MYA-3633 after 48 hrs by broth dilution method; format: functional; settings: Aspergillus terreus, ATCC MYA-3633, 48 h
Summary of the method: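 Molds tested per CLSI M38-A2. Spores were harvested from sporulating PDA cultures by filtering through glass wool and counted on a hemocytometer. Serial dilutions (0.03–31.3 µg/mL) were made in RPMI 1640 buffered to pH 7.0 with 0.165 M MOPS, final inoculum 5 × 10^5 CFU/mL.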

A549 [10] = assay: Cytotoxicity against human A549 cells up to 15.5 ug/mL after 24 hrs by resazurin-based fluorescence assay; format: cell-based; settings: a549, 24 h
Summary of the method: (§2)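 Cells grown in DMEM with 10% FBS at 37 °C, 5% CO2, and seeded at 10000 (HEK-293) or 3000 (BEAS-2B, A549) per well. After 16 h, exposed 24 h to 0.13–31 µg/mL final in medium with 0.1–0.4% DMSO. Resazurin added for 6–10 h; fluorescence read at 560/590 nm and survival normalized to DMSO control after background subtraction. Triton X-100 12.5% v/v positive control; duplicate.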

HEK293 = assay: Cytotoxicity against HEK293 cells at 7.8 ug/mL after 24 hrs by resazurin-based fluorescence assay; format: cell-based; settings: human, hek293, 24 h; summary of the method: as §2
BEAS-2B = assay: Cytotoxicity against human BEAS2B cells at 7.8 ug/mL after 24 hrs by resazurin-based fluorescence assay; format: cell-based; summary of the method: as §2
Candida albicans [11] = assay: Fungicidal activity against Candida albicans ATCC 10231 at 4 times MIC incubated for 24 hrs by time kill assay; format: functional
Summary of the method: (§3)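 Overnight YPD cultures were diluted in RPMI 1640 to OD600 0.12–0.13; initial inoculum 1–4 × 10^5 CFU/mL. […] Shaken at 200 rpm, 35 °C, for 24 h, sampling at 0, 3, 6, 9, 12 and 24 h. Serial dilutions were plated on PDA and CFU counted; detection limit 100 CFU/mL; duplicate.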

Candida albicans [12] = assay: Antifungal activity against Candida albicans ATCC 10231 after 48 hrs in the presence of 10% FBS by broth dilution method; format: functional; settings: ATCC 10231, 48 h
Candida parapsilosis [13] = assay: Antifungal activity against Candida parapsilosis ATCC 22019 after 48 hrs in the presence of 10% FBS by broth dilution method; format: functional; settings: Lodderomyces parapsilosis, ATCC 22019, 48 h
Aspergillus nidulans [14] = assay: Antifungal activity against Aspergillus nidulans ATCC 38163 after 48 hrs in the presence of 10% FBS by broth dilution method; format: functional; settings: ATCC 38163, 48 h
Candida albicans [15] = assay: Antibiofilm activity against voriconazole resistant Candida albicans ATCC 64124 sessile cells incubated for 24 hrs by XTT reduction assay; format: functional; settings: ATCC 64124, 24 h
Summary of the method: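 Strain B grown overnight in YPD broth at 35 °C, diluted to OD600 0.1 (~10^6 CFU/mL), then grown statically for 24 h at 37 °C to form biofilm. Washed with PBS, then drug in RPMI 1640 at 0.12–62.5 µg/mL for 24 h at 37 °C. Read-out: XTT 0.5 mg/mL with menadione 1 µM, 2 h, A490. SMIC50/SMIC80 are 50%/80% decreases versus drug-free biofilm. Duplicate.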

Candida parapsilosis [16] = assay: Fungistatic activity against Candida parapsilosis ATCC 22019 up to 8 times MIC incubated for 24 hrs by time kill assay; format: functional; summary of the method: as §3
A549 [17] = assay: Cytotoxicity against human A549 cells up to 7.8 ug/mL after 24 hrs by resazurin based fluorescence assay; format: cell-based; settings: a549, 24 h; summary of the method: as §2
Candida albicans [18] = assay: Antifungal activity against Candida albicans ATCC 10231 at 3.9 ug/mL incubated for 1 hr by propidium iodide staining-based fluorescence microscopic method; format: functional
Summary of the method: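 C. albicans ATCC 10231 from an overnight YPD culture (35 °C, 200 rpm) was transferred into RPMI 1640 and exposed to drug. Membrane integrity was assessed by uptake of propidium iodide under fluorescence microscopy.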

Candida albicans [19] = assay: Inhibition of 14alpha-demethylase in Candida albicans ATCC 10231 assessed as ergosterol levels at […] by GC-MS analysis; set-up: scale not given: the % may be the effect or the level left
Candida albicans [20] = assay: Inhibition of 14alpha-demethylase in Candida albicans ATCC 10231 assessed as lanosterol levels at […] by GC-MS analysis; set-up: scale not given: the % may be the effect or the level left
Candida albicans [21] = assay: Inhibition of 14alpha-demethylase in Candida albicans ATCC 10231 assessed as eburicol levels at […] by GC-MS analysis; set-up: scale not given: the % may be the effect or the level left
Candida albicans [22] = assay: Inhibition of 14alpha-demethylase in Candida albicans ATCC 10231 assessed as 14alpha-methyl ergosta-8,24(28)-dien-3beta,6alpha-diol levels at […] by GC-MS analysis; set-up: scale not given: the % may be the effect or the level left
[23] = Aqueous solubility of the compound; format: physicochemical; settings: buffer
[24] = Solubility of the compound in DMSO; format: physicochemical
Candida albicans [25] = assay: Inhibition of 14alpha-demethylase in Candida albicans ATCC 10231 assessed as total sterol levels at […] by GC-MS analysis; set-up: scale not given: the % may be the effect or the level left

| SMILES | MIC (Candida albicans [1]) [µM] | MIC (Candida albicans [2]) [µM] | MIC (Candida albicans [4]) [µM] | MIC (Candida albicans [5]) [µM] | MIC (Candida albicans [6]) [µM] | MIC (Candida albicans [7]) [µM] | MIC (Nakaseomyces glabratus) [µM] | MIC (Pichia kudriavzevii) [µM] | MIC (Candida parapsilosis [8]) [µM] | MIC (Aspergillus flavus) [µM] | MIC (Aspergillus nidulans [9]) [µM] | MIC (Aspergillus terreus) [µM] | Activity (HEK293) | Activity (BEAS-2B) | also measured |
| --- | --- | --- | --- | --- | --- | --- | --- | --- | --- | --- | --- | --- | --- | --- | --- |
| CCCCCCCCN1CCN(CC(O)(Cn2cncn2)c2ccc(F)cc2F)CC1 (stereo unspecified) | 9 (≈ 3.92 µg/mL) | 71.9 (≈ 31.3 µg/mL) | 35.8 (≈ 15.6 µg/mL) | > 71.9 | 71.9 (≈ 31.3 µg/mL) | 2.2 to 71.9 (≈ 0.958 to 31.3 µg/mL) | 35.8 (≈ 15.6 µg/mL) | 17.9 (≈ 7.8 µg/mL) | 0.1 (≈ 0.0436 µg/mL) | 4.5 (≈ 1.96 µg/mL) | 9 (≈ 3.92 µg/mL) | 9 (≈ 3.92 µg/mL) | Toxic | Toxic | MIC (Candida albicans [3]): 71.9 µM (≈ 31.3 µg/mL); Activity (A549 [10]): Non-Toxic |
| CCCCCCCCCCN1CCN(CC(O)(Cn2cncn2)c2ccc(F)cc2F)CC1 (stereo unspecified) | 2.1 (≈ 0.974 µg/mL) | 8.4 (≈ 3.89 µg/mL) | 8.4 (≈ 3.89 µg/mL) | 16.8 (≈ 7.79 µg/mL) | 16.8 (≈ 7.79 µg/mL) | 8.4 (≈ 3.89 µg/mL) | > 67.5 | 4.2 (≈ 1.95 µg/mL) | 0.03 (≈ 0.0139 µg/mL) | 0.5 (≈ 0.232 µg/mL) | 2.1 (≈ 0.974 µg/mL) | 2.1 (≈ 0.974 µg/mL) | Toxic | Toxic | Activity (Candida albicans [11]): Active; MIC (Candida albicans [12]): 0.975 µg/mL; MIC (Candida parapsilosis [13]): 0.06 µg/mL; MIC (Aspergillus nidulans [14]): 0.975 µg/mL; MIC50 (Candida albicans [15]): 15.6 µg/mL (≈ 33.6 µM); MIC80 (Candida albicans [15]): 62.5 µg/mL (≈ 135 µM); Activity (Candida parapsilosis [16]): Active; Activity (A549 [17]): Non-Toxic; Activity (Candida albicans [18]): inactive; Activity (Candida albicans [19]): 30.1%; Activity (Candida albicans [20]): 33.4%; Activity (Candida albicans [21]): 1.25%; Activity (Candida albicans [22]): 15.4%; solubility [23]: Soluble; solubility [24]: Soluble; Activity (Candida albicans [25]): 2.8 to 14.4% |
